Reference: ChEMBL document CHEMBL2163280 (J Med Chem, 2012)
Active and inactive are the calls of the source. No cut-off for these calls is given here.

What was measured:
[1] = system: Mus musculus; test: Antidepressant activity in BALB/cJ mouse assessed as reduction in immobility at 10 mg/kg, ip measured after 30 mins post drug administration by forced swim test; type: functional, organism-based; design: dose 10 mg/kg
Method in brief: (§1)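 Male BALB/cJ mice, 8–10 weeks old, housed four per cage at 22±2 °C on a 12 h light–dark cycle. Drug was dissolved in injectable water and given ip or by oral gavage at 10 mL/kg. After 30 min, each mouse was placed in a glass cylinder of water (23±1 °C, 12 cm deep), and time floating immobile was scored over 6 min. n = 9–10/group; ANOVA, then Fisher's PLSD against vehicle.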

[2] = system: Mus musculus; test: Antidepressant activity in BALB/cJ mouse assessed as reduction in immobility at 20 mg/kg, po measured after 30 mins post drug administration by forced swim test; type: functional, organism-based; design: dose 20 mg/kg; method in brief: as §1
[3] = target: Neuronal acetylcholine receptor; alpha4/beta2 (Rattus norvegicus, UniProt P09483+P12390); test: Displacement of [3H]epibatidine from rat alpha4beta2 nACHR; type: protein-complex assay
Neuronal acetylcholine receptor; alpha4/beta2, sequence (P09483 whole entry): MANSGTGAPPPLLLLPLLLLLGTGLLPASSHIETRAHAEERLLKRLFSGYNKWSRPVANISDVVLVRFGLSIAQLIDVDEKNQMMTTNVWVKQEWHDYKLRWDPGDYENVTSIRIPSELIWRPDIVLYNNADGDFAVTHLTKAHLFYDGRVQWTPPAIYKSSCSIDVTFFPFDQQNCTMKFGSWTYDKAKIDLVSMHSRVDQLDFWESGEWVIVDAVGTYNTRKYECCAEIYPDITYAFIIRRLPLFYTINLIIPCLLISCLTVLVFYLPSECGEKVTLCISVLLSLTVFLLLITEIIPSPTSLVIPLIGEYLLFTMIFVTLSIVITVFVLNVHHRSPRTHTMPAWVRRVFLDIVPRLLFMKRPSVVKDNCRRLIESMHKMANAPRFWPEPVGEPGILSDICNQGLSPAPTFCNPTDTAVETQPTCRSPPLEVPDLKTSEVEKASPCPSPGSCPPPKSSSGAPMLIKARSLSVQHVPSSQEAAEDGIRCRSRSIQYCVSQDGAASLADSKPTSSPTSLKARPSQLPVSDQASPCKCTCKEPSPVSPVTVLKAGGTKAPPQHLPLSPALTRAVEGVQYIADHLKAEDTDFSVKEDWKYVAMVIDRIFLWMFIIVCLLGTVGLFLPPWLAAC
Neuronal acetylcholine receptor; alpha4/beta2, sequence (P12390 whole entry): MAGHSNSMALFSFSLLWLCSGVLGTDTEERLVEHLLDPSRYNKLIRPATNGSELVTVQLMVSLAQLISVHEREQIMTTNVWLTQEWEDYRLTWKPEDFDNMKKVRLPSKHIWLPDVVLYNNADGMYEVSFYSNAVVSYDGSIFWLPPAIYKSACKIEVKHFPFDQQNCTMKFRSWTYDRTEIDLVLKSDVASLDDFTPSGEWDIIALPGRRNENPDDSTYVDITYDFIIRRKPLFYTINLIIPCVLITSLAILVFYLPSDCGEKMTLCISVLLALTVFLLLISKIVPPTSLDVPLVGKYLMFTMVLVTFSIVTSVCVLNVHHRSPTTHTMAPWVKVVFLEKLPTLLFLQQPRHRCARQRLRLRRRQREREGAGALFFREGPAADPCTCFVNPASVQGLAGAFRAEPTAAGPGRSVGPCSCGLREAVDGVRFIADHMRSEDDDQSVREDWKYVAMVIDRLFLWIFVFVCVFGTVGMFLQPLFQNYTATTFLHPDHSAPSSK

Row | Compound | Activity [1] | Activity [2] | Ki [3] [nM]
1 | CN[C@H]1CC[C@@H](c2ccc(Cl)c(Cl)c2)c2ccccc21 | Active | Active | –
2 | Cc1cc([C@@H]2CCCN2C)on1 [ABT-418] | – | – | 7.4
